According to paper PMC5854750 (European Journal of Drug Metabolism and Pharmacokinetics, 2017):

Experiments:
[1] = cited from earlier work
[2] = SRD component: plasma and urine pharmacokinetics; type: in vivo, human
[3] = Bioavailability/food effect; type: in vivo; conditions: male, human, plasma, oral, 25 mg, Median t max
Method in brief: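 Healthy men (18–45 y, BMI 18.5–29.9 kg/m2) in a randomised crossover received single oral 25 mg doses as tablet fasted, tablet after a high-fat, high-calorie meal, or 5-mg/mL solution fasted. Washout was at least 14 days, and PK sampling ran to Day 9 per period. Plasma was assayed by validated LC-MS/MS over 1.00–1000 nM (linear calibration, 1/x² weighting, QC in K3-EDTA plasma). Adjusted gMean ratios are reported with 90% CI.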

healthy male volunteers [4] = test: BA/FE component: safety and tolerability; type: in vivo, human; conditions: Part 2 (BA/FE), 25 mg, six of 11 subjects
Method in brief: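 Open-label, randomised three-way crossover in 12 healthy men (18–45 y, BMI 18.5–29.9 kg/m2). Each received single oral 25 mg doses: tablet fasted, tablet after a standardised high-fat, high-calorie meal, and 5-mg/mL solution fasted, in one of six sequences. Washout between periods was at least 14 days. Safety was monitored to Day 9 of each period, with spontaneous AEs recorded by onset, end time and intensity.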

healthy male volunteers [5] = test: Single-rising dose; type: in vivo, human

C[C@@H](Oc1ccc(S(C)(=O)=O)cc1C(=O)N1C[C@@H]2C[C@]2(c2cc(C(F)(F)F)on2)C1)C(F)(F)F [BI 425809]
Biopharmaceutics Classification System class [1]: Class II
Permeability [1]: high
Fractional renal excretion ([2]; SRD, similar across all dose groups): 5%
Tmax ([2]; male, human, plasma, oral): ~45 min
half-life ([2]; male, human, plasma, oral): 1950 to 2820 min
Tmax ([3]; 25-mg solution, fasted): 0.875 h
Tmax ([3]; 25-mg tablet, fasted): 4 h
Tmax ([3]; 25-mg tablet, fed): 1.77 h
Subjects with at least one AE assessed as related to treatment (healthy male volunteers [4]): 54.5%
Subjects with at least one AE assessed as related to treatment (healthy male volunteers [5]; Part 1 (SRD), 27 of 72 subjects (includes placebo subjects)): 37.5%
Changes from baseline of QTcF interval, QT interval or heart rate vs placebo (healthy male volunteers [5]; Part 1, any of the doses tested): no statistically relevant differences
Colour discrimination and visual acuity tests (healthy male volunteers [5]; SRD): no changes from baseline
Incidence of AEs (healthy male volunteers [5]; SRD, 0.5-mg group): 16.7%
Incidence of AEs (healthy male volunteers [5]; SRD, 150-mg group): 100%
Subjects with eye disorder AE (photopsia, blurred vision or chromatopsia) (healthy male volunteers [5]; SRD, 150-mg group, n = 6): all six subjects
Subjects with at least one AE (healthy male volunteers [5]; SRD, all BI 425809 doses 0.5–150 mg, 34/54 subjects): 63.0%
Bond–Lader VAS scores of other items (calmness, contentment, external and internal perception) (healthy male volunteers [5]; SRD, dose levels of 100 and 150 mg): increased
Bond and Lader VAS and Bowdle VAS scores for subjective feelings of sedation (healthy male volunteers [5]; SRD, doses of 10 mg and greater): increase
Subjects with abnormalities on the Amsler grid test (healthy male volunteers [5]; SRD, one each at 25 and 100 mg): two subjects
Maximally tolerated dose (healthy male volunteers [5]; SRD, single oral dose, escalation terminated owing to dose-limiting AEs): 150 mg
ECG findings (healthy male volunteers [5]; both parts): No clinically relevant abnormal findings
Neurological examination findings (healthy male volunteers [5]; both parts): No clinically relevant abnormal findings
Subjects with at least one AE assessed as related to treatment (healthy male volunteers [5]; both parts, 33/83 subjects (includes placebo subjects)): 39.8%
Changes in laboratory parameters, hormone levels, haematology or vital signs (healthy male volunteers [5]; either part of the study): no clinically relevant changes
Time to disappearance of headache (healthy male volunteers [5]; first day of dosing): ≤ 12 h
Tolerability (healthy male volunteers [5]; single dose, anticipated therapeutic dose range of 5–25 mg): generally well-tolerated
